Screening data from PubChem BioAssay.
Shown are actives, neighbours in structure and some others; about 2.8% of the full set was active somewhere.
HTRA1 inhibitor: inhibitors of human serine peptidase HTRA1 | recombinant HTRA1, FP-rhodamine activity-based probe, fluorescence polarization | Q92743 | 0.5% of 340,000 active | inhibition, % at 5.96 µM | AID 504803; in the data active means inhibition above about 36%
ABHD4 inh: ABHD4 (mouse) inhibition, primary FP screen; inhibition, % at 8.92 µM; 0.54% of 370,000 active; Q8VD66; purified mABHD4, FP-Rh probe fluorescence polarization;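 active means inhibition exceeding the mean over every tested compound plus 3 SD, cut at about 30% in these data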
Target sequence (Q8VD66 whole entry, looked up): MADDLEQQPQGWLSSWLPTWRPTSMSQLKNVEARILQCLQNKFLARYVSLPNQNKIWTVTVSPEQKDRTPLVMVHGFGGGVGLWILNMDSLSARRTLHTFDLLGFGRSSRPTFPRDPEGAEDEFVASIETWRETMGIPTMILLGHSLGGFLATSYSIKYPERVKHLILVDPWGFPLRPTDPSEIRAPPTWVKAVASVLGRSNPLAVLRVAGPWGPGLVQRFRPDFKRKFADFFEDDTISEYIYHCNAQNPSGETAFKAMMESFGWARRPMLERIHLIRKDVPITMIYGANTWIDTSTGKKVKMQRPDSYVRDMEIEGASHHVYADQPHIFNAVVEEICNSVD
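Test system: mouse ABHD4 enzyme, wild type. Reagent: FP-Rh fluorescent activity-based probe, added after compound pre-incubation. Timing: pre-incubation 45 min, probe exposure 60 min, at 25 °C. Technique: FP readout, ex 525 nm / em 598 nm. Benchmarks: high control S159A mutant with DMSO, low control median of compound wells.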
PAFAH1B3 FP inh: inhibitors of human PAFAH1B3. recombinant PAFAH1B3, FP-rhodamine probe, fluorescence polarization. 0.28% of 340,000 active. AID 492972. inhibition, % at 3.39 µM;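 active means inhibition above the screen-wide average of all tested compounds plus 3 SD, cut at about 25% in these data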
Target sequence (Q15102 whole entry, looked up): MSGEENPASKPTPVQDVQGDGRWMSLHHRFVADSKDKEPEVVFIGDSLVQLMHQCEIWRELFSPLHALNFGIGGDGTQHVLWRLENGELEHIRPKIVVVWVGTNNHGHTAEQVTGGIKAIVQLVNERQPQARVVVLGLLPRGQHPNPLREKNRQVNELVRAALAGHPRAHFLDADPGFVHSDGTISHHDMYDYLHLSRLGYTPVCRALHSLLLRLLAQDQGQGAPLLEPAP
PAFAH2 FP inh: inhibitors of human PAFAH2; AID 492956; 0.99% of 340,000 active; Q99487; recombinant PAFAH2, FP-rhodamine activity probe, fluorescence polarization; inhibition, % at 3.39 µM;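 active means inhibition above the mean over all tested compounds plus 3 SD, cut at about 30% in these data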;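 further: inhibitors block probe labeling of enzyme so polarization drops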
PAFAH1B2 inh: blocks human PAF acetylhydrolase 1b catalytic subunit 2; P68402; recombinant PAFAH1B2, FP-rhodamine activity probe, fluorescence polarization; inhibition, % at 3.39 µM; 1.2% of 340,000 active;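 active means inhibition above the mean of all tested compounds plus 3 SD, cut at about 24% in these data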
pPAFAH FP inh: inhibitors of human plasma PAF acetylhydrolase (pPAFAH). inhibition, % at 3.39 µM. Q13093. recombinant pPAFAH, FP-rhodamine probe fluorescence polarization. 1.5% of 330,000 active;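 active means inhibition above the mean inhibition across the screen plus 3 SD, cut at about 25% in these data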;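 further: inhibitors block binding of the rhodamine activity-based probe so polarization drops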
Numbers stand for hits; n = inactive; x = not tested or not shown.

SMILES | HTRA1 inhibitor | ABHD4 inh | PAFAH1B3 FP inh | PAFAH2 FP inh | PAFAH1B2 inh | pPAFAH FP inh
CC(=O)N1CCCN(C(=O)Cn2cnc3ccccc3c2=O)CC1 | x | n | x | x | x | x
CCCC(=O)N1CCC(C(=O)NC2CCCc3ccccc32)CC1 (stereo not drawn) | x | n | x | x | x | x
CC(=O)Nc1cccc(/C(C)=N/Nc2nc3ccccc3s2)c1 | n | n | n | n | n | n
CS(=O)(=O)c1ccc(Cl)c(NC(=O)COC(=O)c2ccc(S(=O)(=O)N3CCCC3)cc2)c1 | n | n | n | n | n | n
CCOc1cc(CNc2ccc(N3CCN(C(C)=O)CC3)cc2)cc(Br)c1OC | n | n | n | n | n | n
CC(C)Oc1cccc(C(=O)C2CCCN(Cc3cnn(C(C)C)c3)C2)c1 (stereo not drawn) | n | n | n | n | n | n
CCCC[C@@H]1C=C(C(=O)O)[C@H](c2ccc(Cl)c(Cl)c2)N1S(=O)(=O)c1ccc(C)cc1 | n | n | n | n | 26 | n
Cc1ccc(-c2c(C(=O)Nc3ccccc3C)c(C)[nH]c(=S)c2C#N)o1 | x | n | x | x | x | 27
CCn1c(CSc2nnc(-c3ccncc3)n2CCOC)nc2cc(C(=O)O)ccc21 | n | n | 27 | 47 | 36 | 30
COc1ccc(C=CC(=O)c2ccc(OC)c(OC)c2O)cc1OC | n | n | n | n | n | x
CC(C)Oc1cccc(-c2n[nH]c(=S)n2N=Cc2ccc(OCc3ccccc3)cc2)c1 | x | n | x | x | x | x
O=S(=O)(NCCCc1ccccc1)c1ccc(Cl)cc1 | n | n | n | n | 26 | n
Cc1cccc2nc(-c3ccco3)c(Nc3ccccc3)n12 | n | n | n | n | n | n
CC(C)n1cnc2cc(NCc3ccccc3O)ccc21 | n | n | n | n | n | n
O=C(NCc1cccnc1)C(=O)Nc1nc(C23CC4CC(CC(C4)C2)C3)cs1 | n | n | n | n | 33 | n
COC(=O)[C@]12C[C@H](CC(=O)NCc3cccc(C(F)(F)F)c3)C(=O)N(Cc3ccc(Cl)cc3Cl)C1=C[C@H](C(C)(C)C)O[C@@H]2C | x | n | x | x | x | x
CCOC(=O)N1CCN(C(=O)C[C@H]2C[C@@]3(C(=O)OC)C(=C[C@H](COCc4ccccc4)O[C@@H]3C)N(CCc3ccc(OC)c(OC)c3)C2=O)CC1 | x | n | x | x | x | x
CCOC(=O)c1ccc(NC(=S)N2CCCC(C(=O)N3CCCC3)C2)cc1 (stereo not drawn) | n | n | n | n | n | 32
COc1cccc([C@@H]2NC(=O)C/C=C/[C@H](C)[C@H](c3cccc(OC)c3)NC(=O)C/C=C/[C@@H]2C)c1 | x | n | x | x | x | x
Cc1cc2n(n1)C(c1ccc(N(C)C)cc1)Nc1ccccc1-2 (stereo not drawn) | n | n | n | n | n | 26
CS(=O)(=O)c1ccc(Cl)c(NC(=O)COC(=O)c2ccc(-n3cnnn3)cc2)c1 | n | n | n | n | n | n
COc1ccc(NS(=O)(=O)c2cccc(C(=O)NCC3(N4CCCCC4)CCCCC3)c2)cc1 | n | n | n | n | n | 32
CCOC(=O)[C@]12CCCC3=C1N(CCC3)C(=O)[C@@H](CC(=O)NCC1CCCCC1)C2 | x | n | x | x | x | x
CCCC[C@@H]1C=C(C(=O)O)[C@H](c2ccc(C)cc2)N1S(=O)(=O)c1ccc(C)cc1 | n | n | n | n | n | n
c1ccc2c(-c3c[nH]c4ccccc34)c3ccccc3nc2c1 | n | n | n | n | n | n
SMILES | HTRA1 inhibitor | ABHD4 inh | PAFAH1B3 FP inh | PAFAH2 FP inh | PAFAH1B2 inh | pPAFAH FP inh
C=CCC[C@H](Cc1ccc(F)cc1)C(=O)OC[C@@H](NC(=O)[C@H](CC=C)CC(=O)NCCO)c1ccccc1 | n | n | n | n | n | n
N#Cc1c(N)oc(-c2ccco2)c1-c1ccco1 | n | n | n | n | n | n
COc1ccc(N2CCN(CCNS(=O)(=O)c3ccccc3[N+](=O)[O-])CC2)cc1 | x | n | x | x | x | x
N#Cc1c(NC(=O)c2ccco2)sc2c1CCC2 | n | n | n | n | n | 30
CSCCC(NS(=O)(=O)c1ccc2ccccc2c1)C(=O)O (stereo not drawn) | n | n | n | n | n | n
CCOC(=O)N1CCN(C(=O)C[C@H]2C(=O)N(Cc3ccc(OC)cc3)C3=CCCCC[C@@]32C(=O)OC)CC1 | x | n | x | x | x | x
O=[N+]([O-])c1ccccc1/C=N/OCc1ccccc1 | n | n | n | n | n | n
CN1CCN(CC/C=C2/c3ccccc3Sc3ccc(S(=O)(=O)N(C)C)cc32)CC1 | n | n | n | n | n | 25
Cc1ccc2nc(Cl)c(-c3ccccc3)cc2c1 | x | n | x | x | x | 31
Cc1ccc(S(=O)(=O)N2CCC(=O)N(CCOCc3ccc(C(F)(F)F)cc3)CC2)cc1 | n | n | n | n | n | 30
COc1cc(/C=C(\C#N)c2nc3ccc(C)cc3[nH]2)cc([N+](=O)[O-])c1O | n | n | n | 38 | 33 | x
O=C(Nc1ccc(C(O)(C(F)(F)F)C(F)(F)F)cc1)c1ccccc1C(F)(F)F | x | n | x | x | x | x
CC(C)(c1ccccc1)c1ccc(OCC2CO2)cc1 (stereo not drawn) | n | n | n | n | n | 25
O=C(Cn1cnc2scc(-c3ccccc3)c2c1=O)NCc1ccco1 | n | n | n | n | n | 25
O=c1cc(-c2ccc([N+](=O)[O-])cc2)nc2cc(-c3ccc(F)cc3)[nH]n12 | n | n | n | n | 58 | 33
COCCNC(=S)N/N=C(\C)c1ccc(O)cc1 | n | n | n | n | n | n
CC(C)(C)c1ccc(C(=O)NCCC(=O)NNC(=O)COc2ccccc2F)cc1 | n | n | n | n | 25 | n
N#C/C(=C\c1ccc(OCc2ccc(F)cc2)cc1)C(=O)Nc1cccc(C(=O)O)c1 | n | n | n | n | n | n
O=S(=O)(Nc1cc(Sc2cccc3cccnc23)c(O)c2ccccc12)c1ccc(F)cc1 | x | 38 | x | x | x | 34
O=C(CSc1nc2ccccc2o1)NC1CCCC1 | n | n | n | n | n | n
Cc1cccc(N2C(S)=C(C#N)C(=O)NC2c2cccs2)c1 (stereo not drawn) | n | n | n | n | 30 | n
Cc1ccc(NC(=O)c2cc3ccccc3cc2O)cc1 | n | n | n | n | n | n
COc1ccccc1NS(=O)(=O)c1ccc(NC(=O)c2nc3ncccn3n2)cc1 | n | n | n | n | n | x
CCOc1ccc(-n2c(COc3ccccc3)nnc2SCc2nc3ccccc3[nH]2)cc1 | x | n | x | x | x | x
CC(NS(=O)(=O)c1ccccc1)C1CC2CCC1C2 (stereo not drawn) | n | n | n | n | 25 | n
SMILES | HTRA1 inhibitor | ABHD4 inh | PAFAH1B3 FP inh | PAFAH2 FP inh | PAFAH1B2 inh | pPAFAH FP inh
COc1ccc(NC(=O)CN(C)C(=O)c2ccccc2CCc2ccccc2)cc1 | n | n | n | n | n | n
COC(=O)c1ccc(N/C(=N/S(=O)(=O)c2ccccc2)c2ccccc2)cc1 | n | n | n | n | n | n
Cc1c(C)c2c(OCC(=O)N[C@@H](CC(C)C)C(=O)O)cc3c(c2oc1=O)CCC(C)(C)O3 | n | n | n | 75 | 44 | x
O=C(CCn1c(=O)[nH]c2ccccc2c1=O)N1CCN(c2cccc(C(F)(F)F)c2)CC1 | n | n | n | n | 31 | n
COc1cccc(/C=N/N2CCN(c3ccc(Cl)cc3)CC2)c1OC | n | n | n | n | 33 | n
N#C/C(=C\c1ccc(OCc2ccc(Br)cc2)cc1)C(=O)Nc1cccc(C(=O)O)c1 | n | n | n | n | 24 | n
Cc1ccc(C(=O)c2ccccc2C(=O)OCC(=O)NCCc2ccccc2)cc1 | n | n | n | n | n | n
